Screens as filed in PubChem.
Yeast growth inh: chemicals that inhibit yeast BB579 growth in restrictive medium (lifespan-shortening candidates); 140,000 tested, 0.51% active; inhibition, % at 10 µM; S. cerevisiae BB579 growth, OD615, 48 h;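 active means inhibition above a set limit, 3 SD over the mean compound inhibition, cut at about 44% in these data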
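System: Saccharomyces cerevisiae DeaD strain BB579, replicative lifespan model yeast | Buffer or medium: Restrictive glucose-based CSMM-D medium | Times: 4 h preincubation and 48 h exposure at 30 °C | Detection: OD615 turbidity measurement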
RAM network inh: blocks the yeast RAM network | S. cerevisiae dse1pr::URA3 reporter, 5-FOA growth OD615, 2 d; analog-sensitive cbk1-as2 kinase mutant strain | inhibition, % at 50 µM | 190,000 tested, 1.8% active;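 active means inhibition above a set limit, 3 SD over mean compound inhibition, cut at about 8.4% in these data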;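 further: 0% = DMSO-only wells with no growth and 100% = 10 µM 1-NA-PP1 full growth; inhibition rescues growth on 5-FOA so higher OD means more RAM inhibition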
hDAT+cocaine: changed human dopamine transporter uptake under cocaine IC80; Q01959; LLC-PK1 hDAT cells, [14C]-dopamine uptake with cocaine IC80; actives deviate in either direction; B-score at 10 µM; 110,000 tested, 1.3% active;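 active means Z score or B-score, a plate-position-corrected score, falls beyond the plate's 99.7% confidence bounds, in either direction; inactive means both scores lie inside the 99.7% bounds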;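 further: scored against the spread of the other compound wells on the same plate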
Target sequence (Q01959 whole entry, looked up): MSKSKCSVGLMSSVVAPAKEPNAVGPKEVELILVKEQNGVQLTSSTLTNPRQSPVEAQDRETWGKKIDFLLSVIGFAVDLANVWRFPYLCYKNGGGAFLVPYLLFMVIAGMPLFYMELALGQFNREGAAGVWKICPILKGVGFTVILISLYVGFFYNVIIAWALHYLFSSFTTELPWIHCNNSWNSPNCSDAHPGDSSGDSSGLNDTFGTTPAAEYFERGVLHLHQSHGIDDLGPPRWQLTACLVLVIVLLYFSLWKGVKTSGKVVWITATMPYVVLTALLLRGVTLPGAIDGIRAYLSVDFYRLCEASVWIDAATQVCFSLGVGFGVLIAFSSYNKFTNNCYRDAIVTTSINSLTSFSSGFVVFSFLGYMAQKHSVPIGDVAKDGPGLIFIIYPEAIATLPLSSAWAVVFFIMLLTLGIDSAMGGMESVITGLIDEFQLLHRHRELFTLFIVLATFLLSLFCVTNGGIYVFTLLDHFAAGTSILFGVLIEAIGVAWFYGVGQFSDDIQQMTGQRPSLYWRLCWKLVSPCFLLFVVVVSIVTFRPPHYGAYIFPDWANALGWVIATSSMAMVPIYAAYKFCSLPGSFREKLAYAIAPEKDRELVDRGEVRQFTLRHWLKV
WT yeast gro inh: growth inhibition of WT yeast, mitochondrial fusion screen. mitochondrial fusion phenotypic screen, WT strain. AID 1362. inhibition, % at 10 µM. 190,000 tested, 2.1% active; in the data active means inhibition above about 58%; tested in S. cerevisiae
Yeast lifespan up: extends the lifespan of yeast. inhibition of the nicotinamide effect, % at 10 µM. 130,000 tested, 0.68% active. S. cerevisiae growth with nicotinamide, OD615; deaD strain in restrictive glucose medium. AID 775;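 active means inhibition above a set limit, placed 3 SD over the median of all compounds, cut at about 26% in these data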;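 further: 0% = nicotinamide-treated wells and 100% = cells grown without nicotinamide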
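Assay system: engineered S. cerevisiae DeaD replicative-lifespan strain, galactose-grown log-phase cells; medium: restrictive CSMM-D dextrose medium; also added: nicotinamide, 1.5 mM, co-present with compound; schedule: 48 h compound exposure at 30 °C, humidified; detection: absorbance at 615 nm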
Measles CPE: protection of cells from measles virus. AID 841. Measles virus-infected cells, CPE protection, absorbance. protection (pct of control), % at 4 µM. 140,000 tested, 1.5% active; in the data active means protection mostly above about 24%, no sharp cut-off; inactive means mostly below about 26%
Starred values were filed as active, the others as inactive; / = no result shown. In the library only some 6.1% were active in any assay of this set; here they are far more common.

SMILES	Yeast growth inh	RAM network inh	hDAT+cocaine	WT yeast gro inh	Yeast lifespan up	Measles CPE
CSc1ccc(S(=O)(=O)Nc2ccc3c(c2)OCCO3)cc1	-43.7	-1.4	-0.746	10.0	-6.9	42.4*
Cc1ccc(S(=O)(=O)Nc2ccc(C(OC(=O)c3ccccc3[N+](=O)[O-])(C(F)(F)F)C(F)(F)F)cc2)cc1	-22.9	6.1	/	85.5*	7.6	3.2
O=C(O)c1ccc(-c2ccccc2C(F)(F)F)o1	-41.9	-2.2	0.153	21.6	2.3	10.1
CC(C)CCSc1nc(N2CCOCC2)c2c(c1C#N)CC(C)(C)OC2	-43.1	10.2*	-0.029	38.8	-2.1	10.2
CCN(c1ccc2c(c1)OCO2)S(=O)(=O)c1cc(Br)cc2c1N(C(C)=O)CC2	-61.4	2.4	-0.211	9.6	-5.6	4.1
CC(C)C1OC(c2cccc(NC(=O)c3cccs3)c2)OCC1(C)C (stereo unspecified)	/	9.3*	/	69.0*	/	/
CCOC(=O)c1c(C)[nH]c(C(=O)CSc2nccc(C)n2)c1C	-7.5	3.6	/	17.1	5.3	7.4
CCOC(=O)c1nnc(-c2ccccc2)nc1NCc1ccc(Cl)cc1	-27.5	10.2*	0.932	9.5	13.0	8.1
O=C(NC(=S)Nc1ccc(N2CCOCC2)cc1)c1cncc(Br)c1	-10.9	-0.1	/	20.8	-7.2	14.8
O=C(NCc1ccc2c(c1)OCO2)c1ccc(COc2cc(Cl)ccc2Cl)o1	-41.8	9.4*	0.627	48.6	-4.1	19.2
CCN(CC)c1ccc(NC(=O)CN2CCN(CC(=O)Nc3ccccc3F)CC2)cc1	-25.8	1.0	2.46*	21.3	0.3	4.4
NC(=S)Nc1ccc(Oc2ccc(NC(N)=S)cc2)cc1	1.5	1.7	-0.708	4.9	-14.8	36.1
COc1ccc(NC(=O)/C=C/c2ccccc2)cn1	-40.5	-1.4	/	1.5	-6.8	19.0
O=C(CSc1ccc(-c2ccccc2)nn1)Nc1ccc2c(c1)OCCO2	-12.1	3.3	/	-0.7	-0.1	7.0
CCNc1nc(NCC)nc(SCCOC(=O)Nc2ccc(Cl)cc2Cl)n1	-18.5	10.5*	/	42.9	-3.0	1.9
CC(=O)Nc1cccc(NC(=O)c2sc3ncn(CC(=O)N4CCCCC4)c(=O)c3c2C)c1	-52.1	2.5	0.341	8.1	-6.8	22.9
Cc1nc(C(C)NC(=O)CCc2nnc(-c3ccsc3)o2)cs1 (stereo unspecified)	/	-0.2	/	-5.7	/	/
CCC(CC)NCC(O)COc1ccc(Br)cc1 (stereo unspecified)	/	1.2	/	14.8	/	/
O=[N+]([O-])c1ccc(/C=N/Nc2nc(N3CCCCCC3)nc(N3CCCCCC3)n2)o1	-43.2	-1.5	/	63.2*	/	31.8
CCOC(=O)C1CCCN(S(=O)(=O)c2cccs2)C1 (stereo unspecified)	-18.6	4.8	-0.318	-12.8	-5.5	28.6*
CCN1C(=O)C(CC(=O)NC2CCCCC2)N(CC)C1=O (stereo unspecified)	-10.2	2.2	-0.023	3.8	-13.9	50.4*
CCS(=O)(=O)N1CCC(C(=O)NCc2cccnc2)CC1	-33.0	-0.8	-0.573	-20.9	5.5	5.5
CCCCC(C(=O)NCCC(C)C)N(CCCN1CCOCC1)C(=O)c1snc(C(N)=O)c1N (stereo unspecified)	-59.2	0.7	-1.67	56.7	-3.0	16.9
O=C(NCC(c1cccnc1)N1CCOCC1)c1ccco1 (stereo unspecified)	3.6	0.0	0.181	71.2*	-14.9	24.6
Cc1ccc(/C=C/C(=O)Nc2cc(S(N)(=O)=O)ccc2O)cc1	/	0.5	/	0.4	/	/
SMILES	Yeast growth inh	RAM network inh	hDAT+cocaine	WT yeast gro inh	Yeast lifespan up	Measles CPE
Cc1ccc(NC(=O)CSc2nc3ccccc3c(=O)n2CCCN2CCCCC2)cc1C	-29.8	-2.1	2.43	2.4	-25.2	4.6
COc1ccccc1NC(=O)C(=O)N1CCCC1	/	0.9	/	-9.6	/	/
O=C(NCCN1C(=O)S/C(=C/c2ccccc2)C1=O)C1CCCN1C(=O)c1cccs1 (stereo unspecified)	-33.3	9.5*	/	-18.1	-5.1	11.3
CC1CC(C)(C)N2C(=O)C3(Nc4ccccc4S3)c3cccc1c32 (stereo unspecified)	-34.4	1.3	0.511	66.8*	18.4	8.7
CCOC(=O)c1c(NC(=O)CSc2nc3ccccc3o2)sc(C(C)=O)c1C	-22.7	9.2*	/	-6.2	1.9	1.6
c1ccc(CCn2c3ccccc3c3nnc(SCc4ccc5nonc5c4)nc32)cc1	-72.1	4.2	0.71	23.2	-7.2	24.2*
CCCCOc1ccc(-c2nc(-c3cccnc3)no2)cc1	8.0	2.6	0.000677	12.3	-5.3	9.7
O=C1NN=C(c2ccc(Cl)cc2)CC1c1c[nH]c2ccccc12 (stereo unspecified)	/	2.4	/	65.7*	/	/
CCN(CC)S(=O)(=O)c1cc(Br)ccc1OC	-7.2	0.4	1.1	-9.7	-15.5	1.6
CCCCCCCCC(=O)O	/	/	-0.872	/	/	/
CC1(C)Cc2nc3sc4c(=O)n(CC(=O)NCc5ccccc5)cnc4c3cc2CO1	-17.0	5.7	-2.89*	1.3	0.2	-0.1
CCCCc1ccc(NC(=S)NCc2cccs2)cc1	-4.0	4.8	-0.734	7.9	-17.8	0.1
O=C1NC(c2cccs2)Nc2sc3c(c21)CCCC3 (stereo unspecified)	-67.2	0.9	2.8*	30.6	-16.1	17.8
C=CCn1c(=O)c(C(=O)NCCNCC)c(O)c2ccccc21	-5.7	-0.2	-0.511	5.4	31.4*	7.8
Cc1ccc(N(C(=O)CS(=O)CC(=O)Nc2ccc(F)cc2)C(C(=O)NC2CCCCC2)c2ccco2)cc1 (stereo unspecified)	-22.9	1.5	/	-3.9	94.0*	16.4
CC(=O)c1ccc(NC(=O)CSc2nnc(-c3ccco3)c(-c3ccco3)n2)cc1	/	3.4	/	-16.9	/	/
Cc1cccc(Cn2cc(/C=C/[N+](=O)[O-])c3ccccc32)c1	-31.8	11.3*	0.398	-20.0	25.3	3.2
COc1cccc(C2C3=C(CC(C)(C)CC3=O)OC(N)=C2[N+](=O)[O-])c1 (stereo unspecified)	-27.5	2.8	0.276	1.2	-5.2	2.8
CCC(C)[C@H](NC(=O)N1CCN(c2cccc(C(F)(F)F)c2)CC1)C(=O)OC (stereo partly specified)	-37.3	0.3	3.23*	24.4	-10.9	13.7
O=C(NCc1ccccc1)c1ccc(-c2ccccc2C(F)(F)F)o1	-13.7	6.1	-0.724	58.0*	-2.2	1.7
COc1ccc(NC(=O)NC2CCCCC2C)cc1 (stereo unspecified)	/	0.6	/	-1.3	/	/
COc1cc(C)c(Cl)cc1S(=O)(=O)N1CCCC1	/	3.5	/	13.6	/	/
Cn1c(SCc2ccc([N+](=O)[O-])cc2)nc2c(c1=O)SCC2	/	2.2	/	-4.1	/	/
Cc1ccc2ncccc2c1NC(=S)NC(=O)c1ccccc1	/	2.1	/	0.0	/	/
O=C(Oc1ccccc1)c1ccccc1OS(=O)(=O)c1ccccc1	-48.2	5.0	0.816	-4.3	-10.7	13.1
Cn1cnnc1SCC(=O)NNC(=O)c1ccc(Cl)cc1	-16.2	0.3	/	-2.8	-0.8	5.8
CCOC(=O)c1c(N)sc(C(O)(C(F)(F)F)C(F)(F)F)c1-c1ccc(F)cc1	48.2*	-1.8	-0.602	-11.9	-11.8	8.9
